Assay outcomes: PubChem, several laboratories
Most compounds without a hit are left out; they make up all but 4% or so of the library.
Mdm2 ligase inh = MDM2-luciferase reporter signal enhancers, primary screen, MDM2 E3 ligase inhibitor project, cell-based, luminescence, 1536-well; E3 ubiquitin-protein ligase Mdm2 (Homo sapiens), Q00987; cell-based MDM2 ubiquitination luciferase reporter, 2 h; 0 = plate control, 100 = twice control, blank-subtracted; signal enhancement, % at 5 µM; actives 0.11% (n = 210,000); AID 1230, 2008;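 active = signal enhancement of 30% or more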;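 note: luminescence tracks abundance of the self-degrading MDM2-luciferase fusion protein; higher signal means inhibition of MDM2 E3 ligase activity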
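Material: stable MDM2–luciferase fusion reporter cells / Quantity: 2000 cells/well / Dosing: single 5 µM compound dose, 0.2% final DMSO / Buffer or medium: DMEM / Schedule: 4 h cell settling then 2 h compound exposure, 37 °C / Detection: luminescence with SteadyLite reagent, 15 min at room temperature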
Hsp70 act = Hsp70 transcriptional activators, primary screen, cell-based, HeLa, Hsp70 promoter luciferase, luminescence, 10 µM. activation, % at 10 µM. actives 0.04% (n = 200,000). HeLa Hsp70 promoter luciferase reporter; scaled: vehicle 0, proteasome-inhibitor control 100%;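 active = activation above the mean across all tested compounds plus 3 SD, cutoff set per campaign, cut at about 5.5% in these data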;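 note: 100% = MG132 at 30 µM as the positive control and 0% = DMSO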
S1P3 antag-1 = S1P3 receptor antagonists, primary screen, cell-based. Sphingosine 1-phosphate receptor 3 (Homo sapiens), Q99500. CHO S1P3 NFAT-BLA reporter, FRET fluorescence, antagonist mode. inhibition, % at 4.98 µM. actives 0.27% (n = 170,000). AID 485, 2006;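 active = inhibition above the plate cutoff, the mean inhibition of test wells on that plate plus 3 SD, cut at about 28% in these data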;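 note: cells challenged with S1P at its EC80 of 0.8 µM; blue over green emission ratio from cleaved BLA substrate after 4 h stimulation; 0% = S1P-stimulated wells and 100% = unstimulated DMSO-only wells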
Target sequence (Q99500 whole entry, looked up): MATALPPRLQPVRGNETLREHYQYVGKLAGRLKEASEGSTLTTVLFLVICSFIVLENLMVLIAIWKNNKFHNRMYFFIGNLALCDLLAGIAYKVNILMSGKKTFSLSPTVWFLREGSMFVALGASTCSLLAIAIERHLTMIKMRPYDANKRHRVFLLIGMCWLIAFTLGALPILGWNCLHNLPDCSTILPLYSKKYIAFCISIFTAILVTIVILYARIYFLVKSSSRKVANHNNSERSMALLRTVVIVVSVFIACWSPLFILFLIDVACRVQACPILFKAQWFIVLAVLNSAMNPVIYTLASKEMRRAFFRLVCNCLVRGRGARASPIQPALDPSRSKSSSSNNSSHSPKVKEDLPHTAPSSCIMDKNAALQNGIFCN
CHOP inh = inhibitors of CHOP promoter induction, primary screen, cell-based, unfolded protein response, luciferase reporter | CHO-K1 CHOP-promoter luciferase, tunicamycin-induced, 15-18 h | inhibition, % at 10 µM | actives 3.8% (n = 220,000);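 active = compounds that reduced the stress-induced luciferase reporter signal by more than about 70% of percent inhibition, limit read from the data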;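 note: 0% = tunicamycin plus vehicle and 100% = wells without tunicamycin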
S1P3 antag-2 = S1P3 receptor antagonists, retest, confirmation, cell-based. shares compounds with S1P3 antag-1. CHO S1P3 NFAT-BLA reporter, FRET, antagonist mode. inhibition, % at 4.98 µM. actives 30% (n = 240);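 active = inhibition above the hit threshold that was computed for the earlier primary screen, cut at about 30% in these data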;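 note: 0% = S1P-stimulated wells and 100% = unstimulated DMSO-only wells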
Hsp70 act dose = Hsp70 transcriptional activators, dose response, cell-based, HeLa, Hsp70 promoter luciferase, luminescence, triplicate. shares compounds with Hsp70 act. HeLa hsp70.1pr-luc reporter. actives 10% (n = 70). calls only at 99 µM;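 active = over 50% activation at some tested dose; inactive = under 50% activation at every tested dose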
CHOP inh conf = retest of CHOP induction inhibitors, confirmation, cell-based | CHO-CHOP promoter luciferase reporter, tunicamycin-induced, luminescence | shares compounds with CHOP inh | inhibition, % at 10 µM | AID 504437, 2011 | actives 45% (n = 2,100);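 active = mean of three repeat readings of reporter signal inhibition above a set limit, cut at about 70% in these data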;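 note: 0% = tunicamycin plus vehicle and 100% = wells lacking tunicamycin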
* hit, by the source's call; i = inactive; x = not tested or not shown; + = active, no number.

SMILES	Mdm2 ligase inh	Hsp70 act	S1P3 antag-1	CHOP inh	CHOP inh conf	others
Cc1cccc(NP(=O)(Oc2ccccc2F)Oc2ccccc2F)c1C	-6	0	-7	58	x
Cc1ccc(N2C(=O)NC(=O)/C(=C/c3cnn(-c4ccc(C)cc4)c3)C2=O)cc1	-6	0	-12	102*	-79
O=C1NC(=O)C(=Cc2cc3c(cc2[N+](=O)[O-])OCO3)C(=O)N1	3	0	-8	-1	x
O=C1NC(=O)C(=Cc2ccc(-c3cc(Cl)ccc3[N+](=O)[O-])o2)C(=O)N1	-10	0	11	105*	-60
CC(Cc1ccc(OCC(=O)O)cc1)NCC(O)c1cccc(Cl)c1 (stereo unspecified)	x	x	x	24	x
N#CC(=Cc1ccc(O)c(O)c1)C(N)=S	x	x	x	-2	x
O=S(=O)(F)c1ccc2nc(-c3cccc(Sc4ccccc4)c3)cc(Cl)c2c1	x	x	0	16	x
CCc1ccc(NP(=O)(Oc2ccccc2F)Oc2ccccc2F)cc1	-6	-1	9	98*	102*
CCCCCCn1c(=O)c(C(=O)Nc2cnccn2)c(O)c2ccccc21	-23	0	-15	96*	120*
Cc1ccc(NP(=O)(Oc2ccccc2F)Oc2ccccc2F)cc1	-18	0	x	98*	101*
Cc1ccc(O)c(CN2CCN(c3ccccc3)CC2)c1	-7	0	-16	61	x
Cc1ccc(OP(=O)(NCc2ccccc2)Oc2ccc(C)cc2)cc1	-6	0	5	58	x
C[C@H]1C[C@@H](C)C(=O)[C@@H]([C@H](O)CC2CC(=O)NC(=O)C2)C1	-60	-1	84*	103*	110*	S1P3 antag-2=82*
CCOC(=O)c1c(-n2c(C)cc(C=C3C(=O)NC(=O)NC3=O)c2C)sc2c1CCCC2	-6	0	x	96*	42
CCCCn1c(N)c(C(=O)NCCN2CCOCC2)c2nc3ccccc3nc21	-19	0	-19	28	x
O=C(O)c1cccc2c1NC(c1cccc([N+](=O)[O-])c1)C1CC(Sc3ccccc3[N+](=O)[O-])C(Cl)C21 (stereo unspecified)	-3	-1	2	51	x
CCN1C(=O)C(=Cc2ccc(C)s2)C(=O)N(CC)C1=S	3	0	3	106*	-23
O=C(CSC1c2ccccc2-c2ccccc21)N/N=C/c1ccccc1O	-9	-1	x	100*	118*
CCN(CC)c1ccc(N=Cc2c(O)n(CCC3=CCCCC3)c(=O)[nH]c2=O)cc1	-20	0	-42	43	x
CN1CCc2cccc(Cl)c2CC1	x	x	x	-8	x
O=C1NC(=O)N(Cc2ccccc2)C(=O)/C1=C\c1ccco1	8	0	-12	106*	-47
CC1(C)CC(=O)C2=C(C1)NC(=O)C21C(C(=O)OC(C)(C)C)=C(N)Oc2ccc(Br)cc21 (stereo unspecified)	-5	0	x	29	x
C[C@]12CC[C@H]3[C@@H](CCC4C[C@H](O)CC[C@@]43C)[C@@H]1CC[C@@H]2O (stereo partly specified)	x	x	x	-9	x
COC(=O)[C@]12OC[C@]34C([C@@H](O)[C@@H]1O)[C@]1(C)CC(=O)C(O)=C(C)[C@@H]1C[C@H]3OC(=O)[C@H](O)[C@@H]24 (stereo partly specified)	-62	x	x	104*	108*
CCCCCOc1ccc(C)cc1CN(CCCl)CCCl	-14	x	-9	27	x
SMILES	Mdm2 ligase inh	Hsp70 act	S1P3 antag-1	CHOP inh	CHOP inh conf	others
CC12NC(Cc3ccccc31)c1ccccc12 (stereo unspecified)	x	x	x	-21	x
CN1CC[C@]2(c3cccc(O)c3)Cc3nc4ccccc4cc3C[C@H]2C1	x	0	-15	34	x
O=P(O)(O)C(Cl)(Cl)P(=O)(O)O	x	x	x	2	x
CCC(C)NC(=O)c1c(N)n(CC2CCCO2)c2nc3ccccc3nc12 (stereo unspecified)	-11	0	2	96*	103*
CCOc1ccc(N2C(=O)NC(=O)/C(=C\c3ccccc3[N+](=O)[O-])C2=O)cc1	-10	x	3	18	x
N=C(N)c1c(O)n(C2CCCCC2)c(=O)n(C2CCCCC2)c1=O	5	0	5	108*	73*
CCOc1ccc(N2C(=O)/C(=C\c3cccs3)C(=O)NC2=S)cc1	-28	0	-5	106*	-100
CN1C2CCC1/C(=C/c1ccccn1)C(=O)/C2=C\c1ccccn1	-5	18*	26	108*	111*	Hsp70 act dose=+
N[C@@H](Cn1cc(I)c(=O)[nH]c1=O)C(=O)O	x	x	x	-7	x
CN[C@H]1C[C@H]2O[C@@](C)([C@H]1OC)n1c3ccccc3c3c4c(c5c6ccccc6n2c5c31)C(=O)NC4	x	-1	109*	108*	121*	S1P3 antag-2=121*
CCOC(=O)C1(CCOc2ccccc2)CCN(Cc2ccc(C)s2)CC1	-4	0	11	101*	57
C/C=C(\C)C(=O)OC1C(C)=C2C(C1OC(=O)CCCCC)C(C)(OC(C)=O)CC(OC(=O)CCC)C1(O)C2OC(=O)C1(C)O (stereo unspecified)	-39	x	x	105*	125*
COC[C@H]1OC(=O)c2coc3c2[C@@]1(C)C1=C(C3=O)C2CCC(=O)[C@@]2(C)C[C@H]1OC(C)=O (stereo partly specified)	x	x	x	-11	x
Cc1cc(C)cc(N2C(=O)NC(=O)/C(=C\C=C\c3ccco3)C2=O)c1	17	0	5	107*	-16
NCCCCCC(=O)OC1N=C(c2ccccc2Cl)c2cc(Br)ccc2NC1=O (stereo unspecified)	-1	0	-4	-15	x
O=C1NC(=O)C(=Cc2ccc(SC3CCCCC3)o2)C(=O)N1	-2	0	-18	108*	55
C[N+](C)(C)CC(=O)Nc1ccc(Cl)cc1C(=O)c1ccccc1	-16	0	11	-8	x
COC(=O)[C@@H]1[C@@H](C(=O)OC)C2(c3ccccc3-c3ccccc32)N(c2ccc(Cl)cc2)N1C#N	-9	0	x	109*	124*
CN(C)C(=S)SSC(=S)N(C)C	41*	0	-14	106*	-134
NC(=O)CN1CC(O)CC1=O (stereo unspecified)	x	x	x	14	x
COC(=O)C[C@]1(C(=O)OC)CN(C#N)N(c2ccc(Cl)cc2)C12c1ccccc1-c1ccccc12	x	12*	x	x	129*	Hsp70 act dose=i
